Laboratory results from ChEMBL document CHEMBL3286203, “Reactive oxygen species (ROS) inducible DNA cross-linking agents and their effect on cancer cells and normal lymphocytes” (J Med Chem, 2014).
Activity calls are given as the source filed them.

Tests used:
[1] = system: SF-539; experiment: Cytotoxicity against human SF539 cells assessed as growth inhibition at 10 uM after 48 hrs by SRB assay; type: functional, cell-based
How it was run: (§1)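 Single-dose screen run by the NCI Developmental Therapeutics Program (NCI-60). Cells were grown in RPMI 1640 with 5% fetal bovine serum and 2 mM L-glutamine. They were plated at 5000–40 000 cells/well, depending on doubling time. Each line was run in two plates and exposed to 10 μM drug for 48 h at 37 °C, 5% CO2, 100% humidity. Read-out was growth percent.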

[2] = system: SNB-19; experiment: Cytotoxicity against human SNB19 cells assessed as growth inhibition at 10 uM after 48 hrs by SRB assay; type: functional, cell-based
How it was run: (§2)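 NCI-60 DTP human tumour line screen. Cells grown in RPMI 1640 with 5% fetal bovine serum and 2 mM L-glutamine, plated at 5000–40 000 cells/well according to doubling time. Single dose of 10 μM for 48 h at 37 °C, 5% CO2, 95% air, 100% humidity, two plates per line. Read-out is growth percent.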

[3] = system: SNB-75; experiment: Cytotoxicity against human SNB75 cells assessed as growth inhibition at 10 uM after 48 hrs by SRB assay; type: functional, cell-based; how it was run: as §2
[4] = system: LOX IMVI; experiment: Cytotoxicity against human LOXIMVI cells assessed as growth inhibition at 10 uM after 48 hrs by SRB assay; type: functional, cell-based
How it was run: (§3)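 NCI DTP 60-cell-line screen run at the NCI. Cells were grown in RPMI 1640 with 5% FBS and 2 mM L-glutamine. They were seeded at 5000–40 000 cells/well depending on doubling time and grown in two plates per line. Each was exposed to a single 10 μM dose for 48 h at 37 °C, 5% CO2, 95% air, 100% humidity. Read-out was percent growth.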

[5] = system: M14; experiment: Cytotoxicity against human M14 cells assessed as growth inhibition at 10 uM after 48 hrs by SRB assay; type: functional, cell-based; how it was run: as §3
[6] = system: SK-MEL-28; experiment: Cytotoxicity against human SK-MEL-28 cells assessed as growth inhibition at 10 uM after 48 hrs by SRB assay; type: functional, cell-based; how it was run: as §1
[7] = system: SK-MEL-5; experiment: Cytotoxicity against human SK-MEL-5 cells assessed as growth inhibition at 10 uM after 48 hrs by SRB assay; type: functional, cell-based; how it was run: as §1
[8] = system: OVCAR-3; experiment: Cytotoxicity against human OVCAR3 cells assessed as growth inhibition at 10 uM after 48 hrs by SRB assay; type: functional, cell-based; how it was run: as §1
[9] = system: NCI/ADR-RES; experiment: Cytotoxicity against human NCI-ADR-RES cells assessed as growth inhibition at 10 uM after 48 hrs by SRB assay; type: functional, cell-based; how it was run: as §1
[10] = system: SK-OV-3; experiment: Cytotoxicity against human SKOV3 cells assessed as growth inhibition at 10 uM after 48 hrs by SRB assay; type: functional, cell-based; how it was run: as §1
[11] = system: 786-0; experiment: Cytotoxicity against human 786-0 cells assessed as growth inhibition at 10 uM after 48 hrs by SRB assay; type: functional, cell-based; how it was run: as §3
[12] = system: A498; experiment: Cytotoxicity against human A498 cells assessed as growth inhibition at 10 uM after 48 hrs by SRB assay; type: functional, cell-based; how it was run: as §3
[13] = system: ACHN; experiment: Cytotoxicity against human ACHN cells assessed as growth inhibition at 10 uM after 48 hrs by SRB assay; type: functional, cell-based; how it was run: as §3
[14] = system: CAKI-1; experiment: Cytotoxicity against human Caki1 cells assessed as growth inhibition at 10 uM after 48 hrs by SRB assay; type: functional, cell-based; how it was run: as §3
[15] = system: SN12C; experiment: Cytotoxicity against human SN12C cells assessed as growth inhibition at 10 uM after 48 hrs by SRB assay; type: functional, cell-based; how it was run: as §2
[16] = system: MCF7; experiment: Cytotoxicity against human MCF7 cells assessed as growth inhibition at 10 uM after 48 hrs by SRB assay; type: functional, cell-based; how it was run: as §1
[17] = system: MDA-MB-231; experiment: Cytotoxicity against human MDA-MB-231 cells assessed as growth inhibition at 10 uM after 48 hrs by SRB assay; type: functional, cell-based; how it was run: as §1
[18] = system: Hs-578T; experiment: Cytotoxicity against human Hs578T cells assessed as growth inhibition at 10 uM after 48 hrs by SRB assay; type: functional, cell-based; how it was run: as §3
[19] = system: BT-549; experiment: Cytotoxicity against human BT549 cells assessed as growth inhibition at 10 uM after 48 hrs by SRB assay; type: functional, cell-based; how it was run: as §3
[20] = system: T47D; experiment: Cytotoxicity against human T47D cells assessed as growth inhibition at 10 uM after 48 hrs by SRB assay; type: functional, cell-based; how it was run: as §2
[21] = system: MDA-MB-468; experiment: Cytotoxicity against human MDA-MB-468 cells assessed as growth inhibition at 10 uM after 48 hrs by SRB assay; type: functional, cell-based; how it was run: as §1
[22] = system: HOP-62; experiment: Cytotoxicity against human HOP62 cells assessed as growth inhibition at 10 uM after 48 hrs by SRB assay; type: functional, cell-based; how it was run: as §3
[23] = system: NCI-H226; experiment: Cytotoxicity against human NCI-H226 cells assessed as growth inhibition at 10 uM after 48 hrs by SRB assay; type: functional, cell-based; how it was run: as §1
[24] = system: NCI-H23; experiment: Cytotoxicity against human NCI-H23 cells assessed as growth inhibition at 10 uM after 48 hrs by SRB assay; type: functional, cell-based; how it was run: as §1
[25] = system: NCI-H522; experiment: Cytotoxicity against human NCI-H522 cells assessed as growth inhibition at 10 uM after 48 hrs by SRB assay; type: functional, cell-based; how it was run: as §1
[26] = system: HCT-116; experiment: Cytotoxicity against human HCT116 cells assessed as growth inhibition at 10 uM after 48 hrs by SRB assay; type: functional, cell-based; how it was run: as §3
[27] = system: HCT-15; experiment: Cytotoxicity against human HCT15 cells assessed as growth inhibition at 10 uM after 48 hrs by SRB assay; type: functional, cell-based; how it was run: as §3
[28] = system: HT-29; experiment: Cytotoxicity against human HT-29 cells assessed as growth inhibition at 10 uM after 48 hrs by SRB assay; type: functional, cell-based; how it was run: as §3
[29] = system: SW-620; experiment: Cytotoxicity against human SW620 cells assessed as growth inhibition at 10 uM after 48 hrs by SRB assay; type: functional, cell-based; how it was run: as §2
[30] = system: SF-295; experiment: Cytotoxicity against human SF295 cells assessed as growth inhibition at 10 uM after 48 hrs by SRB assay; type: functional, cell-based; how it was run: as §1
[31] = Induction of [32P]-labeled 49-mer oligonucleotide duplex DNA 12 with GNC sequence at terminus (unknown origin) interstrand cross-linking at 1 mM after 16 hrs by PAGE
How it was run: (§4)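 32P-labelled 12a (1.0 μM) annealed with 1.5 equiv of 12b in 10 mM potassium phosphate pH 7 / 100 mM NaCl (65 °C for 3 min, then slow cooling). Duplex incubated with compound (final 1 μM–5 mM), with or without H2O2, in NaCl and potassium phosphate pH 8 at room temperature for 16 h. Quenched in formamide; 20% denaturing PAGE.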

[32] = Induction of [32P]-labeled 49-mer oligonucleotide duplex DNA 12 with GNC sequence at terminus (unknown origin) interstrand cross-linking at 1 mM after 16 hrs by PAGE in presence of H2O2; how it was run: as §4
[33] = system: SR; experiment: Cytotoxicity against human SR cells assessed as growth inhibition at 10 uM after 48 hrs by SRB assay; type: functional, cell-based; how it was run: as §2
[34] = system: RPMI-8226; experiment: Cytotoxicity against human RPMI8226 cells assessed as growth inhibition at 10 uM after 48 hrs by SRB assay; type: functional, cell-based; how it was run: as §1
[35] = system: HL-60(TB); experiment: Cytotoxicity against human HL-60(TB) cells assessed as growth inhibition at 10 uM after 48 hrs by SRB assay; type: functional, cell-based; how it was run: as §3
[36] = system: CCRF-CEM; experiment: Cytotoxicity against human CCRF-CEM cells assessed as growth inhibition at 10 uM after 48 hrs by SRB assay; type: functional, cell-based; how it was run: as §3

CC1(C)OB(c2ccc(N(CCBr)CCOS(C)(=O)=O)cc2)OC1(C)C
active: growth inhibition (GI) [1] | growth inhibition (GI) [2] | growth inhibition (GI) [3] | growth inhibition (GI) [4] | growth inhibition (GI) [5] | growth inhibition (GI) [6] | growth inhibition (GI) [7] | growth inhibition (GI) [8] | growth inhibition (GI) [9] | growth inhibition (GI) [10] | growth inhibition (GI) [11] | growth inhibition (GI) [12] | growth inhibition (GI) [13] | growth inhibition (GI) [14] | growth inhibition (GI) [15] | growth inhibition (GI) [16] | growth inhibition (GI) [17] | growth inhibition (GI) [18] | growth inhibition (GI) [19] | growth inhibition (GI) [20] | growth inhibition (GI) [21] | growth inhibition (GI) [22] | growth inhibition (GI) [23] | growth inhibition (GI) [24] | growth inhibition (GI) [25] | growth inhibition (GI) [26] | growth inhibition (GI) [27] | growth inhibition (GI) [28] | growth inhibition (GI) [29] | growth inhibition (GI) [30] | growth inhibition (GI) [33] | growth inhibition (GI) [34] | growth inhibition (GI) [35] | growth inhibition (GI) [36]
inactive: Activity [31]
37%: Activity [32]

CC1(C)OB(c2ccc(N(CCCl)CCOS(C)(=O)=O)cc2)OC1(C)C
37%: Activity [32]
active: growth inhibition (GI) [1] | growth inhibition (GI) [2] | growth inhibition (GI) [3] | growth inhibition (GI) [4] | growth inhibition (GI) [5] | growth inhibition (GI) [6] | growth inhibition (GI) [7] | growth inhibition (GI) [8] | growth inhibition (GI) [9] | growth inhibition (GI) [10] | growth inhibition (GI) [11] | growth inhibition (GI) [12] | growth inhibition (GI) [13] | growth inhibition (GI) [14] | growth inhibition (GI) [15] | growth inhibition (GI) [16] | growth inhibition (GI) [17] | growth inhibition (GI) [18] | growth inhibition (GI) [19] | growth inhibition (GI) [20] | growth inhibition (GI) [21] | growth inhibition (GI) [22] | growth inhibition (GI) [23] | growth inhibition (GI) [24] | growth inhibition (GI) [25] | growth inhibition (GI) [26] | growth inhibition (GI) [27] | growth inhibition (GI) [28] | growth inhibition (GI) [29] | growth inhibition (GI) [30] | growth inhibition (GI) [33] | growth inhibition (GI) [34] | growth inhibition (GI) [35] | growth inhibition (GI) [36]
inactive: Activity [31]

CC1(C)OB(c2ccc(N(CCCl)CCCl)cc2)OC1(C)C
37%: Activity [32]
inactive: Activity [31]
active: growth inhibition (GI) [1] | growth inhibition (GI) [2] | growth inhibition (GI) [3] | growth inhibition (GI) [4] | growth inhibition (GI) [5] | growth inhibition (GI) [6] | growth inhibition (GI) [7] | growth inhibition (GI) [8] | growth inhibition (GI) [9] | growth inhibition (GI) [10] | growth inhibition (GI) [11] | growth inhibition (GI) [12] | growth inhibition (GI) [13] | growth inhibition (GI) [14] | growth inhibition (GI) [15] | growth inhibition (GI) [16] | growth inhibition (GI) [17] | growth inhibition (GI) [18] | growth inhibition (GI) [19] | growth inhibition (GI) [20] | growth inhibition (GI) [21] | growth inhibition (GI) [22] | growth inhibition (GI) [23] | growth inhibition (GI) [24] | growth inhibition (GI) [25] | growth inhibition (GI) [26] | growth inhibition (GI) [27] | growth inhibition (GI) [28] | growth inhibition (GI) [29] | growth inhibition (GI) [30] | growth inhibition (GI) [33] | growth inhibition (GI) [34] | growth inhibition (GI) [35] | growth inhibition (GI) [36]
